Most compounds without a hit are left out; they make up all but 1.8% or so of the library.
NPY-Y1 antag = NPY-Y1 receptor antagonists, primary screen, cell-based | HEK293-CNG Y1 cells, membrane potential fluorescence; NPY at EC95, then isoproterenol | inhibition, % at 3.6 µM | actives 1% (n = 200,000) | AID 1040, 2008;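 active = inhibition above the campaign mean inhibition of all tested compounds plus 3 SD, cut at about 20% in these data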;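 also: 0% = DMSO wells given NPY plus isoproterenol and 100% = isoproterenol alone without NPY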
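System: HEK293 cells with Y1 receptor plus CNG channel / Probe or stimulus: NPY 25 nM then isoproterenol 1 µM plus Ro 20-1724 25 µM / Compound: one concentration, 3.6 µM, in 0.4% DMSO / Schedule: compound incubation 1 h at room temperature, readout 45 min post-stimulation / Measured by: membrane potential fluorescence / Read-out: % inhibition of NPY effect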
NPY1 pot ag = NPY-Y1 receptor potentiators or agonists, primary screen, cell-based. activation, % at 3.6 µM. Neuropeptide Y receptor type 1 (Homo sapiens), P25929. actives 0.37% (n = 220,000). NPY-Y1 expressing cells, potentiator/agonist activation; in the data active = activation above about 33%, passing the limit was not always enough;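 also: cells stimulated with NPY at EC10 then isoproterenol at EC100; 0% = low agonist plus stimulus and 100% = saturating agonist plus stimulus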
NPY2 pot ag = NPY-Y2 potentiators or agonists, primary screen, cell-based; Neuropeptide Y receptor type 2 (Homo sapiens), P49146; cells expressing NPY-Y2, potentiator/agonist read-out; activation, % at 3.6 µM; actives 0.45% (n = 220,000); AID 1359, 2008; in the data active = activation above about 27%;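 also: cells stimulated with NPY near EC25 plus isoproterenol at EC100; 0% = vehicle plus submaximal agonist and 100% = vehicle plus saturating agonist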
Target sequence (P49146 whole entry, looked up): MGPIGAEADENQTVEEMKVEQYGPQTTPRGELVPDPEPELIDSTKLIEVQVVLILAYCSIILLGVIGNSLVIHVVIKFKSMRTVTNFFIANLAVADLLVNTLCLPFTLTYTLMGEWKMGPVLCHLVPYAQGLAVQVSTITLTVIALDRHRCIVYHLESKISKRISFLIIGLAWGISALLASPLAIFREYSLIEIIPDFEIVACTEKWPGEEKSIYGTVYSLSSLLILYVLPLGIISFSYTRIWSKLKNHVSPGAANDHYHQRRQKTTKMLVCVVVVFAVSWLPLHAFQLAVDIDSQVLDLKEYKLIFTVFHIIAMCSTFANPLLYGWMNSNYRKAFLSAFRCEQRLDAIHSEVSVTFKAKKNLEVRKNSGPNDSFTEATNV
NPY-Y2 antag = NPY-Y2 receptor antagonists, primary screen, cell-based | actives 0.99% (n = 140,000) | NPY-Y2 expressing cells, antagonist mode | Neuropeptide Y receptor type 2 (Homo sapiens), P49146 | inhibition, % at 2.7 µM; in the data active = inhibition above about 17%;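 also: 0% = vehicle with agonist challenge and 100% = reference antagonist with challenge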
NPY1 antag ctr = NPY-Y1 receptor antagonists, selectivity check, counter-screen for NPY-Y2 antagonist project, cell-based | shares compounds with NPY-Y2 antag | cell-based NPY-Y1 antagonism counterscreen | inhibition, % at 3.6 µM | actives 19% (n = 710); in the data active = inhibition above about 20%;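 also: cells challenged with NPY then isoproterenol with cAMP sensed through a CNG channel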
NPY2 antag conf = NPY-Y2 receptor antagonists, retest of hits, confirmation, HEK293-CNG cells, membrane potential fluorescence, triplicate; inhibition, % at 2.8 µM; HEK293 NPY-Y2 CNG channel; shares compounds with NPY-Y2 antag; actives 32% (n = 710);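 active = mean inhibition of triplicate wells above the hit cutoff set in the primary screen, cut at about 17% in these data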;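 also: 0% = DMSO with NPY challenge and 100% = BIIE0246 high control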
The depositor's hits bear a star.

Screening O=S(=O)(c1ccc(N2CCOCC2)nc1)N(Cc1ccccn1)Cc1ccccn1 returned NPY1 pot ag -1.5 and NPY2 pot ag -10.6.
For COc1ccc(S(=O)(=O)Nc2ccc(Cl)cn2)c(C)c1C the results were NPY-Y1 antag -8.6, NPY1 pot ag 59.1*, NPY2 pot ag 36.9* and NPY-Y2 antag -13.1.
For Cc1nn(Cc2ccccc2Cl)c(C)c1C(=O)NCCN1C(=O)S/C(=C\c2ccccc2)C1=O the results were NPY-Y1 antag -1.1, NPY1 pot ag 6.7, NPY2 pot ag 7.6, NPY-Y2 antag 22.1*, NPY1 antag ctr 4.1 and NPY2 antag conf 4.0.
For C=C(C)CSc1nc2c(c(=O)[nH]c(=O)n2C)n1CCC(C)C the results were NPY-Y1 antag 1.9, NPY1 pot ag -8.0, NPY2 pot ag 10.5, NPY-Y2 antag 22.1*, NPY1 antag ctr 1.9 and NPY2 antag conf -0.1.
Screening COC(=O)c1ccc(C(C(=O)NC2CCCCC2)N(Cc2ccc(F)cc2)C(=O)Cc2cccs2)cc1 (stereo not given) returned NPY-Y1 antag -4.4, NPY1 pot ag -8.0, NPY2 pot ag -12.2, NPY-Y2 antag 19.3*, NPY1 antag ctr 6.6 and NPY2 antag conf 9.3.
OC(CNCCc1ccc(C(F)(F)F)cc1)COc1ccc2ccccc2c1 (stereo not given) was read as NPY-Y1 antag 3.3, NPY1 pot ag -31.7, NPY2 pot ag -10.8 and NPY-Y2 antag 12.4.
C=CCN(c1ccc(C(=O)Nc2ccc(NC(C)=O)cc2)cc1)S(C)(=O)=O was read as NPY-Y1 antag 2.7, NPY1 pot ag -6.0 and NPY2 pot ag -6.2.
For Cc1cc(OC(=O)c2cc(Cl)nc3ccccc23)ccc1Cl the results were NPY-Y1 antag 3.2, NPY1 pot ag -10.3, NPY2 pot ag -8.6 and NPY-Y2 antag 3.5.
`N/C(=N\OC(=O)COc1ccccc1Cl)c1ccc(Cl)cc1` gave NPY-Y1 antag 8.4, NPY1 pot ag -23.0, NPY2 pot ag -23.9, NPY-Y2 antag 17.9*, NPY1 antag ctr 5.6 and NPY2 antag conf 10.2.
`COc1ccc(CCNCC(O)COc2cccc(Br)c2)cc1` (stereo not given) gave NPY-Y1 antag -1.1, NPY1 pot ag 74.7* and NPY2 pot ag 63.4*.
For COc1ccc(N2CCN(c3oc(COc4ccc(Cl)cc4)nc3C#N)CC2)cc1 the results were NPY-Y1 antag 48.7*, NPY1 pot ag -39.8, NPY2 pot ag -8.0 and NPY-Y2 antag 24.0*.
For O=C(O)c1ccc(Cn2c(SCc3cc(=O)n4cc(Br)ccc4n3)nc3ccsc3c2=O)cc1 the results were NPY-Y1 antag -2.2, NPY1 pot ag 25.8 and NPY2 pot ag 9.8.
For Clc1ccc(-c2nnn(Cc3nc4ccccc4s3)n2)cc1 the results were NPY-Y1 antag 11.2, NPY1 pot ag -37.9, NPY2 pot ag -22.4, NPY-Y2 antag 18.2*, NPY1 antag ctr 19.8 and NPY2 antag conf 24.2*.
O=C(Nc1ccc2c(c1)Cc1ccccc1-2)c1cccnc1 was read as NPY-Y1 antag -0.7, NPY1 pot ag 14.1 and NPY2 pot ag 4.5.
Cc1ccccc1/C=N/Nc1nc2ccccc2[nH]1 was read as NPY-Y1 antag 12.1, NPY1 pot ag -34.1 and NPY2 pot ag -22.8.
For COCCCNC(NC(=O)c1ccc(Br)cc1)C(Cl)(Cl)Cl (stereo not given) the results were NPY-Y1 antag -9.4, NPY1 pot ag 59.4*, NPY2 pot ag 65.8* and NPY-Y2 antag 1.4.
`CCCn1c(=O)c2ccccc2n2c(SCCOc3ccccc3F)nnc12` gave NPY-Y1 antag 26.5*, NPY1 pot ag -29.5, NPY2 pot ag -14.6 and NPY-Y2 antag 17.4*.
`O=c1[nH]c(CSc2nnc3ccccn23)nc2cc(C(F)(F)F)ccc12` gave NPY-Y1 antag 5.3, NPY1 pot ag 15.2 and NPY2 pot ag 15.4.
Screening O=C(NC1CCCCC1)C(c1ccc2ncccc2c1)N(Cc1ccc(F)cc1)C(=O)c1cccs1 (stereo not given) returned NPY-Y1 antag 18.8, NPY1 pot ag -33.1, NPY2 pot ag -12.5, NPY-Y2 antag 30.7*, NPY1 antag ctr 11.8 and NPY2 antag conf 9.4.
Screening C=CCn1c(C2CCCCC2)n[nH]c1=S returned NPY-Y1 antag -2.0, NPY1 pot ag -15.7 and NPY2 pot ag 6.4.
`COC(=O)C(C)SC1=N/C(=C/c2ccc(-n3cncn3)cc2)C(=O)N1` (stereo not given) gave NPY1 pot ag -3.5 and NPY2 pot ag -10.1.
CN(C)/C=C(/C(=O)c1ccccc1Cl)S(=O)(=O)c1ccccc1 was read as NPY-Y1 antag 39.2*, NPY1 pot ag -9.4, NPY2 pot ag -16.6 and NPY-Y2 antag 2.7.
Screening Cc1ccc(OCc2nc(C#N)c(NCc3ccc4c(c3)OCO4)o2)cc1 returned NPY-Y1 antag 11.2, NPY1 pot ag -65.7, NPY2 pot ag -21.2, NPY-Y2 antag 22.2*, NPY1 antag ctr 11.4 and NPY2 antag conf 9.3.
For Cc1ccc(NS(=O)(=O)c2cc([N+](=O)[O-])ccc2NNC(=S)Nc2cc(C)ccc2C)c(C)c1 the results were NPY-Y1 antag -6.0, NPY1 pot ag 15.8, NPY2 pot ag 11.1 and NPY-Y2 antag -5.8.
Screening O=C(N/N=C/c1ccc([N+](=O)[O-])cc1)c1ccc(COc2ccccc2-c2ccccc2)cc1 returned NPY-Y1 antag 1.8, NPY1 pot ag 4.3 and NPY2 pot ag 0.4.
`COc1ccc([N+](=O)[O-])cc1N(CC(O)CN(C)C)S(=O)(=O)c1ccc(C)cc1` (stereo not given) gave NPY-Y1 antag 2.5, NPY1 pot ag 18.3 and NPY2 pot ag 3.5.
CCCCOc1ccc(Br)cc1/C(C)=N/NC1=NCCN1 was read as NPY-Y1 antag 50.3*, NPY1 pot ag -59.8, NPY2 pot ag -15.4 and NPY-Y2 antag 49.6*.
Screening CNC(=S)N(Cc1ccc(OC)cc1)Cc1cc2ccc(C)cc2[nH]c1=O returned NPY-Y1 antag -1.1, NPY1 pot ag 13.4 and NPY2 pot ag -7.2.
Screening COc1ccc(N2CCN(c3oc(COc4ccc(Cl)cc4Cl)nc3C#N)CC2)cc1 returned NPY-Y1 antag 51.8*, NPY1 pot ag -51.0, NPY2 pot ag -15.9 and NPY-Y2 antag 10.8.
For CCOc1ccc(-n2c(SCc3ccc([N+](=O)[O-])cc3)nnc2-c2ccccc2)cc1 the results were NPY-Y1 antag 66.2*, NPY1 pot ag -78.7, NPY2 pot ag -15.0 and NPY-Y2 antag 149.0*.
`COc1ccc(NC2c3ccccc3C(=O)N2Cc2ccc3c(c2)OCO3)cc1` (stereo not given) gave NPY1 pot ag -15.4 and NPY2 pot ag -4.8.

Screens deposited in PubChem by The Scripps Research Institute Molecular Screening Center.
